In the experiment the target is Steroidogenic factor 1 (Homo sapiens) (UniProt Q13285). As to the kind of experiment: SF-1 driven luciferase reporter response, dose response, counter-screen for RORA activator project, CHO-K1 cells (AID 695). Conditions: CHO-K1 SF1 luciferase transactivation, luminescence. In a few lines:
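Material – transiently transfected CHO-K1, Gal4-DBD/human SF-1 LBD fusion, 5xGal4-luciferase reporter · Signal – luciferase luminescence with SteadyLite reagent · Replication – triplicate wells per concentration · Times – 20 h compound treatment, 37 °C · Measure – EC50 by four-parameter fit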

For the molecule `O=C1COc2ccc(OCc3ccc(F)cc3)cc21`, the EC50 is 1710 nM.
The value for `C=CCOc1ccc(/C=C/C(C)=N\O)cc1` was 1020 nM.

One may read the EC50 as the concentration needed to bring the measured effect to its halfway point.
